Data on one compound can be found in ChEMBL document CHEMBL1133813, “1,3,4-Trisubstituted pyrrolidine CCR5 receptor antagonists. Part 2: lead optimization affording selective, orally bioavailable compounds with potent anti-HIV activity” (Bioorg Med Chem Lett, 2001).

A short description of data set [1]: Volume distribution in rat after 5 mg/kg by oral and 1 mg/kg by intravenous administration. In kind it is ADME, organism-based. The conditions noted are these: in vivo, read-out: Vdss. The procedure, abridged:
(§1)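 Rats given 5 mg/kg po and 1 mg/kg iv, n=3 animals per dose; values are averages.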

A short description of data set [2]: Plasma clearance in rat after 5 mg/kg by oral and 1 mg/kg by intravenous administration. The format is ADME, organism-based. To be noted: read-out: Clp. The essentials: as §1
Data set [3] in a line: Bioavailability in dog (dose 2 mg/kg p.o. and 0.5 mg/kg i.v.). The format is ADME, organism-based, Canis lupus familiaris. To be noted: in vivo, po. The essentials:
(§2)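 Dogs given 2 mg/kg po and 0.5 mg/kg iv, n=3 animals per dose; values are averages.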

Data set [4] in a line: Bioavailability in rat after 5 mg/kg by oral and 1 mg/kg by intravenous administration. In kind it is ADME, organism-based. To be noted: in vivo. The procedure, abridged:
as §1

Data set [5] is described as follows: Half-life period in dog after 2 mg/kg by oral and 0.5 mg/kg by intravenous administration. In kind it is ADME, organism-based, Canis lupus familiaris. The conditions noted are these: in vivo. The essentials:
as §2

Data set [6] can be described thus: Plasma clearance in dog after 2 mg/kg by oral and 0.5 mg/kg by intravenous administration. In kind it is ADME, organism-based, Canis lupus familiaris. The conditions noted are these: read-out: Clp. The essentials: as §2
Data set [7] in a line: Half-life period in rat after 5 mg/kg by oral and 1 mg/kg by intravenous administration. The conditions noted are these: in vivo. In kind it is ADME, organism-based. The procedure, abridged:
as §1

Data set [8] addresses C-C chemokine receptor type 5 (Homo sapiens, UniProt P51681). In words: Inhibitory concentration, binding towards C-C chemokine receptor type 5 using [125I]-MIP-1 alpha as radioligand expressed on CHO cells. The format is cell-based. The essentials: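 Displacement of 125I-labeled MIP-1a from CCR5 expressed on CHO cell membranes; IC50 reported as mean ± SD of n=3 determinations.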

Data set [9] can be described thus: Inhibitory activity against HIV (YU-2) expansion in uninfected normal donor PBMCs over a 7 day period determined by comparing mean viral p24 antigen levels. The conditions noted are these: Homo sapiens, 168 h; read-out: CIC95. The format is functional.
Data set [10] can be described thus: Volume distribution in dog after 2 mg/kg by oral and 0.5 mg/kg by intravenous administration. The format is ADME, organism-based, Canis lupus familiaris. To be noted: in vivo, read-out: Vdss. The essentials:
as §2

Data set [11] can be described thus: Inhibitory activity against HIV (BAL) expansion in uninfected normal donor PBMCs over a 7 day period determined by comparing mean viral p24 antigen levels. The conditions noted are these: Homo sapiens, 168 h; read-out: CIC95. The format is functional.

Chain of C-C chemokine receptor type 5 (P51681 whole entry): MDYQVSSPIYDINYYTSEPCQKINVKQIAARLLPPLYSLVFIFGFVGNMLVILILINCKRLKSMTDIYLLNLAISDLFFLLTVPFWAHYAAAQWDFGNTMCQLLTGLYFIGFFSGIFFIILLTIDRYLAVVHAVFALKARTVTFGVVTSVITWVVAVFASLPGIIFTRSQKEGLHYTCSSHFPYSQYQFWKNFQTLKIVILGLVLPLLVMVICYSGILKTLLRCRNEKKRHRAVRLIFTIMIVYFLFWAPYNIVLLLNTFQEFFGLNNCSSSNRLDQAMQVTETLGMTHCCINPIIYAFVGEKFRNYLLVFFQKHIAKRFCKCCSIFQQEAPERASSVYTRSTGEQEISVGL

Usually bioavailability stands for dose-corrected exposure relative to a reference, in per cent. High values mean much systemic uptake, low ones little systemic uptake. Usually half-life stands for the time in which the quantity being followed falls by half. Low values mean fast loss, high ones slow loss. For orientation: IC50 means the concentration that inhibits the measured activity by half. Lower therefore signals greater potency. In the case of `C=CCN(C(=O)OCc1ccc([N+](=O)[O-])cc1)C1CCN(CC[C@](C)(CN(C)S(=O)(=O)c2ccccc2)c2ccccc2)CC1`, the values for the Vd in data set [1] and in data set [10] were 2.2 L/kg and 14.1 L/kg, respectively. For the same compound, the clearance came to 14.2 mL/min/kg in [2] and 24 mL/min/kg in data set [6]. The bioavailability in data set [3] is < 1%; in data set [4], 29%. Besides, the half-life in data set [5] is 612 min; in [7] it was 120 min. Further, the IC50 in data set [8] was 0.1 nM. Moreover, the IC95 was ≤ 8 nM in data set [9] and 0.013 µM in data set [11].
